Screening results (PubChem BioAssay)
The list is not random: actives were taken first. Their share in the collection is about 0.85%.
OXTR potentiate = potentiators of human oxytocin receptor; CHO-OTR cells, Fluo-8 calcium fluorescence, potentiator mode; 0% = oxytocin EC15, 100% = EC100; AID 2445; activation, % at 3 µM; 320,000 tested, 0.061% active;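 active means activation above that plate's cutoff, the mean activation of tested compounds plus 3 SD, cut at about 6.6% in these data, passing the limit was not always enough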;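 further: 100% uses oxytocin at 75 nM as the full agonist control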
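Assay system: CHO cell line stably expressing human OTR. Reagent: EC15 oxytocin agonist. Dosing: single dose, 3.0 µM nominal final compound concentration. Timing: compound 6 min at room temperature before oxytocin, 100 s read. Signal: kinetic Fluo-8 calcium fluorescence. Controls: oxytocin EC15 low and EC100 high.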
CRFBP-R2 agonist = CRF-BP/CRF-R2 complex agonism | AID 588473 | activation, % at 13.2 µM | HEK293 CRF-R2/CRF-BP, calcium dye fluorescence (FLIPR); percent of saturating CRF peptide response | 350,000 tested, 0.46% active;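 active means activation of at least 50%, plus an integration ratio under a set limit after plate pattern correction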;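 further: plate controls were neutral control wells without compound for no effect and CRF at EC100 for full effect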
V1R ag counter = V1a receptor agonism, counter-screen for OXTR agonists. P37288. CHO-V1R cells, Fluo-8 calcium fluorescence, agonist mode; 0% DMSO, 100% 3 nM vasopressin. activation, % at 3 µM. 320,000 tested, 0.25% active. AID 2797;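 active means activation above the mean activation of all tested compounds plus 3 SD, per screening run, cut at about 20% in these data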;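 further: signal is peak over basal fluorescence ratio across a 100 second FLIPR read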
Target sequence (P37288 whole entry, looked up): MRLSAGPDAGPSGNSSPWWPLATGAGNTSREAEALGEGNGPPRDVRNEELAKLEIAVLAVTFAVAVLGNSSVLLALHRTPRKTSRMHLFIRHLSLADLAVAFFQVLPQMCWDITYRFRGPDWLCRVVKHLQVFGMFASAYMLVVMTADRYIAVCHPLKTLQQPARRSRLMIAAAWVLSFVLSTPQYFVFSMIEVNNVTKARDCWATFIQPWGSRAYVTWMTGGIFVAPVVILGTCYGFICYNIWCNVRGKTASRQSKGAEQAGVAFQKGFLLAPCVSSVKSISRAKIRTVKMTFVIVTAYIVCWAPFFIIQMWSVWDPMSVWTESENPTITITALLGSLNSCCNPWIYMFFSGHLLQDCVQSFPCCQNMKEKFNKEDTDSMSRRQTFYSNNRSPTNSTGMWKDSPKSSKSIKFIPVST
OXTR agonist = human OXTR agonism | 320,000 tested, 0.32% active | activation, % at 3 µM | CHO-OTR cells, Fluo-8 calcium fluorescence; normalized: DMSO 0%, oxytocin 100% | P30559;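 active means activation above the mean of all tested compounds plus 3 SD, cutoff set per screening run, cut at about 20% in these data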;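 further: peak over basal fluorescence ratio from a 100 s FLIPR kinetic read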
zfTRPN1 agonist = agonists of zebrafish TRPN1 channel | HEK293 zebrafish TRPN1-YFP, Fluo-8 calcium fluorescence; 100% = response to 87 µM carbachol | activation, % at 3 µM | 220,000 tested, 0.18% active;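 active means activation above its plate's cutoff, the mean activation of test wells on that plate plus 3 SD, cut at about 19% in these data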;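 further: 0% = DMSO alone and 100% = 87 µM carbachol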
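Material: zebrafish TRPN1-YFP in HEK293 cells; Doses: single test compound dose, 3 µM nominal, 0.3% DMSO; Timing: dye loading 1 h at 37 °C, then 30 min room temperature; Technique: intracellular calcium fluorescence with Fluo-8; Benchmarks: high carbachol 87 µM, low DMSO alone.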
TRPML3 agonist = human mucolipin-3 channel agonism; HEK293 TRPML3-YFP, Fluo-8 calcium fluorescence; 100% = the carbachol control signal; 220,000 tested, 0.29% active; AID 1448; activation, % at 3 µM; Q8TDD5;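 active means activation above its plate's cutoff, the mean activation of the plate's test wells plus 3 SD, cut at about 12% in these data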;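 further: 0% = DMSO only wells and 100% = carbachol wells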
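Test system – HEK293 line with stable expression of human TRPML3-YFP channel · Control set – carbachol 87 µM final as high control (100%), DMSO as low control (0%) · Signal – Fluo-8 calcium dye fluorescence, ex 470-495, em 515-575 nm · Incubation – 1-h 37 °C dye load, 5-s basal, 120-s post-compound reads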
Starred values were filed as active, the others as inactive; . = no result shown.

SMILES	OXTR potentiate	CRFBP-R2 agonist	V1R ag counter	OXTR agonist	zfTRPN1 agonist	TRPML3 agonist
Cc1cc2nc(/C(C#N)=C\c3ccc(-c4ccccc4C(=O)O)o3)[nH]c2cc1C	-5	100*	9	7	.	.
COc1ccccc1N1CCN(c2ccc3c(c2)S(=O)(=O)c2cccc(C(=O)NCc4ccc(F)cc4)c2C3=O)CC1	.	0	.	.	.	.
Cc1cc(C(=O)N2CCN(S(=O)(=O)c3ccc(C)c(C)c3)CC2)no1	.	0	.	.	.	.
CC(C)C(OC(=O)C1=Cc2ccccc2OC1)C(=O)NCC1CCCO1 (configuration not stated)	.	0	.	.	.	.
COc1cc(S(=O)(=O)n2ccc(C)n2)c(C)cc1C	.	0	.	.	.	.
Cc1noc(C)c1NC(=O)N(C)C[C@@H]1OCc2cnnn2CCCC(=O)N([C@H](C)CO)C[C@@H]1C	.	2	.	.	.	.
COC(=O)[C@@]12CCCCN1[C@H](c1ccc(-c3ccc(F)cc3)cc1)[C@@H]1C(=O)N(C)C(=O)[C@@H]12	-5	-2	1	1	.	.
Cc1cc(C)nc(/N=C(\N)Nc2ccc(OCCC(C)C)cc2)n1	-25	75*	48*	50*	.	.
Cc1ccc(Cn2c(SCC(=O)N(C)C3CCS(=O)(=O)C3)nc3ccccc3c2=O)cc1 (configuration not stated)	0	1	0	1	.	.
CCN(CC)c1ccc2c(Cl)c(Br)c(=O)oc2c1	-22	37	85*	62*	2	1
COc1ccc(-c2noc(CCC(=O)Nc3cccc(C(=O)NC4CC4)c3)n2)cc1OC	.	0	.	.	.	.
O=C(CN1CCN(C(=O)C2CCN(C(=O)/C=C/c3ccccc3)CC2)CC1)Nc1ccc(F)cc1	.	0	.	.	.	.
OC(CNC1CCCc2ccccc21)COc1ccc2ccccc2c1 (configuration not stated)	-16	-2	7	11	1	0
CCSc1ccc2c(c1)N(CCCN1CCN(C)CC1)c1ccccc1S2	-5	0	3	9	.	.
COc1ccc(-c2cc(C(F)(F)F)c3c(n2)sc2c(O)cc(=O)[nH]c23)c(OC)c1	-7	80*	10	9	3	2
CCCCC(=O)NC(=S)NNC(=O)CCc1ccccc1	-1	71*	0	1	4	1
O=C(Cc1cccc(NC(=O)C2CCCN(C(=O)C3CCCC3)C2)c1)Nc1ccc(C(=O)N2CCOCC2)cc1 (configuration not stated)	.	3	.	.	.	.
Cc1cccc(C(=O)NC(=S)NNC(=O)COc2ccc(Cl)cc2)c1	.	59*	.	.	1	1
O=C(NCc1cccc(C(F)(F)F)c1)c1cccc2c1C(=O)c1ccc(N3CCC(Cc4ccccc4)CC3)cc1S2(=O)=O	-11	67*	24*	23*	.	.
O=C(C[C@@H]1C/C=C\C[C@H](Cc2ccc(F)cc2)C(=O)OC[C@@H](c2ccccc2)NC1=O)NCCO	1	3	-1	0	.	.
CCN(C(=S)Nc1cccc2ccccc12)c1ccccc1	.	1	.	.	.	.
COC(=O)c1cc2c(=O)c3ccccc3oc2nc1/C=C/N(C)C	.	198*	.	.	.	.
Cc1ccc2nc(/C(C#N)=C\c3cc(C)n(-c4cccc([N+](=O)[O-])c4)c3C)[nH]c2c1	-4	-2	-1	-1	-1	0
O=C(COC(=O)CC(c1ccccc1)c1ccccc1)NCc1ccc(Cl)cc1	-9	160*	1	1	-1	0
COc1ccc2c(Cl)c(C(=O)N/N=C3\CCCC(=O)C3)sc2c1	-3	79*	7	12	3	1
SMILES	OXTR potentiate	CRFBP-R2 agonist	V1R ag counter	OXTR agonist	zfTRPN1 agonist	TRPML3 agonist
NS(=O)(=O)c1ccc(CCNC(=O)COC(=O)CCc2c[nH]c3ccccc23)cc1	-6	76*	3	5	.	.
CCCCC(=O)NC(=S)NNC(=O)c1ccc(OC)cc1	-5	85*	2	3	-1	0
N#C/C(=C\c1ccc([N+](=O)[O-])o1)c1nc2ccccc2[nH]1	-11	66*	3	1	2	1
C=CCC[C@H](Cc1ccc(F)cc1)C(=O)OC[C@H](Cc1c[nH]c2ccccc12)NC(=O)[C@@H](CC=C)CC(=O)NCCO	-10	60*	7	6	.	.
NC(=O)C1CCN(c2nc(-c3ccc4c(c3)OCCO4)cs2)CC1	-2	-1	1	-1	.	.
COc1ccc(CCn2c(-c3cc([N+](=O)[O-])cc([N+](=O)[O-])c3)nc3nc4ccccc4nc32)cc1OC	12*	0	-1	1	-1	1
CN(C)C=Nc1ccc([N+](=O)[O-])c2ccccc12	.	-1	.	.	.	.
CCN1C[C@@H]2[C@@H]3C(=O)N(C)C(=O)[C@@H]3[C@](Cc3ccccc3)(C1=O)N2C(=O)c1ccc(C(C)(C)C)cc1	.	-1	.	.	.	.
O=C(C1Cc2ccccc2CN1S(=O)(=O)c1ccc(F)cc1)N1CCOCC1 (configuration not stated)	-1	0	-1	-1	0	7
Cc1cccc(NC(=O)C2(c3ccccc3)CCOCC2)c1	-5	0	-1	-2	0	1
O=C(O)c1sccc1SCc1ccc(Cl)c(Cl)c1	-22	-2	22*	19	0	0
Cc1cccc(Cc2cnc(N3C(=N)SC(C)C3=O)s2)c1 (configuration not stated)	-6	-1	0	-1	1	2
COC(=O)c1sccc1NC(=O)c1c(F)c(F)c(F)c(F)c1F	5	0	-1	-3	.	.
CC(NC(=O)Nc1cccc(Cl)c1)C(c1cccs1)N1CCCC1 (configuration not stated)	-6	-3	14	6	1	1
CC(C)Cc1ccc(C(C)C(=O)Nc2ccccc2O)cc1 (configuration not stated)	-34	77*	40*	42*	46*	22*
CCOC(=O)c1ccc2c(c1)N(C)C(=O)c1ccccc1S2	-6	-6	-1	-3	.	.
N#CC1=C(N)Oc2ccc3ccc(O)cc3c2C1c1ccsc1 (configuration not stated)	.	71*	.	.	11	4
O=C(Nc1ccc(OCc2ccccc2)cc1)c1cccnc1	-16	0	22*	21*	2	1
Cc1cccc(C(=O)NNC(=S)NC(=O)c2ccccc2)c1	-22	149*	108*	83*	.	.
Nc1c(C(=O)c2ccccc2)sc2nsc(SCCN3CCOCC3)c12	-22	69*	49*	49*	8	4
